Experimental findings from ChEMBL document CHEMBL1275252, “First survey of metallo-beta-lactamases in clinical isolates of Pseudomonas aeruginosa in a German university hospital” (2010) are described below.

Type in all cases: functional
Test [1] has as its system Pseudomonas aeruginosa. Briefly: Antimicrobial activity against Pseudomonas aeruginosa isolate PA399 expressing VIM-2 beta-lactamase.
The subject of test [2] is Pseudomonas aeruginosa. Nature of the test: Antimicrobial activity against Pseudomonas aeruginosa isolate PA462 expressing VIM-2 beta-lactamase.
In test [3] the test system is Pseudomonas aeruginosa. Briefly: Antimicrobial activity against Pseudomonas aeruginosa isolate PA465 expressing VIM-2 beta-lactamase.
For test [4], the system named is Pseudomonas aeruginosa. Briefly: Antimicrobial activity against Pseudomonas aeruginosa isolate PA469 expressing VIM-2 beta-lactamase.
In test [5] the test system is Pseudomonas aeruginosa. Briefly: Antimicrobial activity against Pseudomonas aeruginosa isolate PA475 expressing VIM-2 beta-lactamase.
For test [6], the system named is Pseudomonas aeruginosa. Nature of the test: Antimicrobial activity against Pseudomonas aeruginosa isolate PA477 expressing VIM-2 beta-lactamase.
Test [7] deals with Pseudomonas aeruginosa. Briefly: Antimicrobial activity against Pseudomonas aeruginosa isolate PA481 expressing VIM-2 beta-lactamase.
Test [8] concerns Pseudomonas aeruginosa. Briefly: Antimicrobial activity against Pseudomonas aeruginosa isolate PA500 expressing VIM-1 beta-lactamase.
Test [9] relates to Pseudomonas aeruginosa. Briefly: Antimicrobial activity against Pseudomonas aeruginosa isolate PA510 expressing VIM-2 beta-lactamase.
In test [10] the test system is Pseudomonas aeruginosa. Briefly: Antimicrobial activity against metallo-beta-lactamase-negative Pseudomonas aeruginosa isolate PA460.
Test [11] has as its system Pseudomonas aeruginosa. Briefly: Antimicrobial activity against metallo-beta-lactamase-negative Pseudomonas aeruginosa isolate PA479.
Test [12] has as its system Pseudomonas aeruginosa. Nature of the test: Antimicrobial activity against metallo-beta-lactamase-negative Pseudomonas aeruginosa isolate PA494.
The subject of test [13] is Pseudomonas aeruginosa. Nature of the test: Antimicrobial activity against metallo-beta-lactamase-negative Pseudomonas aeruginosa isolate PA509.
In test [14] the test system is Pseudomonas aeruginosa. Nature of the test: Antimicrobial activity against metallo-beta-lactamase-negative Pseudomonas aeruginosa isolate PA459. In a few lines:
(§1)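 MBL-negative clinical P. aeruginosa isolates with reduced imipenem susceptibility, collected at the study hospital, some from cystic fibrosis patients. Species identity was confirmed by automated Gram-negative identification card. MIC was read in μg/ml.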

Test [15] deals with Pseudomonas aeruginosa. Nature of the test: Antimicrobial activity against metallo-beta-lactamase-negative Pseudomonas aeruginosa isolate PA483.
For test [16], the system named is Pseudomonas aeruginosa. Nature of the test: Antimicrobial activity against metallo-beta-lactamase-negative Pseudomonas aeruginosa isolate PA507. In a few lines:
as §1

≈ marks a conversion by molar mass, not a printed value.

For the molecule `O=C(O)c1cn(C2CC2)c2cc(N3CCNCC3)c(F)cc2c1=O` [CIPROFLOXACIN], the MIC in [1], in [2], in [3], in [4], in test [5] and in test [6] was no less than 4 µg/mL in each case. Further, the MIC in test [7], in test [8], in test [9], in test [10], in test [11] and in test [12] was no less than 4 µg/mL each time. In addition, in test [13], the minimum inhibitory concentration (MIC) (in general, the least concentration at which growth counts as inhibited) is no less than 4 µg/mL.

For `NCC[C@H](O)C(=O)N[C@@H]1C[C@H](N)[C@@H](O[C@H]2O[C@H](CN)[C@@H](O)[C@H](O)[C@H]2O)[C@H](O)[C@H]1O[C@H]1O[C@H](CO)[C@@H](O)[C@H](N)[C@H]1O` [AMIKACIN], the MIC in test [1] is 8 µg/mL (≈ 13.7 µM); in test [2], 4 µg/mL (≈ 6.83 µM); in test [3], 8 µg/mL (≈ 13.7 µM); in test [4] it was 8 µg/mL (≈ 13.7 µM); in test [5], 4 µg/mL (≈ 6.83 µM); in [6], 8 µg/mL (≈ 13.7 µM). The MIC in [7] was 8 µg/mL (≈ 13.7 µM); in [8] it was no more than 2 µg/mL; in test [9], 4 µg/mL (≈ 6.83 µM); in test [14], 2 µg/mL (≈ 3.42 µM); in test [10] it was 4 µg/mL (≈ 6.83 µM); in test [11], 8 µg/mL (≈ 13.7 µM). Also, the MIC is 2 µg/mL (≈ 3.42 µM) in test [15], 8 µg/mL (≈ 13.7 µM) in test [12], 16 µg/mL (≈ 27.3 µM) in [16] and 64 µg/mL (≈ 109 µM) in test [13].

`CO/N=C(\C(=O)N[C@@H]1C(=O)N2C(C(=O)[O-])=C(C[N+]3(C)CCCC3)CS[C@H]12)c1csc(N)n1` [CEFEPIME]: the MIC in test [1], in test [2], in [3], in test [4], in test [5] and in [6] was no less than 64 µg/mL throughout. Further, the MIC in test [7] was no less than 64 µg/mL; in [8], no less than 64 µg/mL; in test [9], no less than 64 µg/mL; in test [14], 8 µg/mL (≈ 16.6 µM); in [11], no less than 64 µg/mL; in test [15] it was 32 µg/mL (≈ 66.6 µM). The MIC in test [12] turned out to be 8 µg/mL (≈ 16.6 µM); in test [13], 16 µg/mL (≈ 33.3 µM).

Turning to GENTAMICIN, the MIC in test [1], in test [2], in test [3], in test [4], in test [5] and in test [6] was greater than 16 µg/mL in each case. Further, the MIC is greater than 16 µg/mL in test [7]; greater than 16 µg/mL in [8]; greater than 16 µg/mL in [9]; 1 µg/mL in test [14]; greater than 16 µg/mL in test [10]; greater than 16 µg/mL in test [11]. In addition, the MIC was 1 µg/mL in test [15], 8 µg/mL in test [12], greater than 16 µg/mL in test [16] and greater than 16 µg/mL in [13].

`C[C@@H](O)[C@H]1C(=O)N2C(C(=O)O)=C(S[C@@H]3CN[C@H](C(=O)N(C)C)C3)[C@H](C)[C@H]12` [MEROPENEM]: the MIC in test [1], in test [2], in test [3], in test [4], in [5] and in test [6] was no less than 16 µg/mL throughout. In addition, the MIC in test [7] is no less than 16 µg/mL; in test [8] it was no less than 16 µg/mL; in test [9], no less than 16 µg/mL; in test [14] it was 8 µg/mL (≈ 20.9 µM); in test [10], 8 µg/mL (≈ 20.9 µM); in test [11], no less than 16 µg/mL. The MIC in test [15] was no less than 16 µg/mL; in [12], 8 µg/mL (≈ 20.9 µM); in [16], 4 µg/mL (≈ 10.4 µM); in test [13] it was no less than 16 µg/mL.

Consider `C[C@H]1[C@H](NC(=O)/C(=N\OC(C)(C)C(=O)O)c2csc(N)n2)C(=O)N1S(=O)(=O)O` [AZTREONAM], for which the MIC in test [1], in test [2], in [3], in test [4], in test [5] and in [6] was 16 µg/mL (≈ 36.7 µM) in each case. For the same molecule, the MIC was 16 µg/mL (≈ 36.7 µM) in [7]; 4 µg/mL (≈ 9.19 µM) in test [8]; no less than 64 µg/mL in test [9]; 16 µg/mL (≈ 36.7 µM) in test [14]; 16 µg/mL (≈ 36.7 µM) in test [10]; 32 µg/mL (≈ 73.5 µM) in test [11]. Besides, the MIC in test [15] came out at 64 µg/mL (≈ 147 µM); in test [12] it was 16 µg/mL (≈ 36.7 µM); in test [16] it was 16 µg/mL (≈ 36.7 µM); in test [13], 8 µg/mL (≈ 18.4 µM).

Take COLISTIN: the MIC was determined as 1 µg/mL in [1]; 1 µg/mL in test [2]; 2 µg/mL in test [3]; 1 µg/mL in test [4]; 1 µg/mL in [5]; 1 µg/mL in test [6]. The MIC in test [7], in [8], in [9], in test [14], in [10] and in [11] was 1 µg/mL each time. In addition, the MIC in test [15] was found to be 1 µg/mL; in [12], 1 µg/mL; in [16], 1 µg/mL; in [13] it was 2 µg/mL.

As for `NC[C@H]1O[C@H](O[C@H]2[C@H](O)[C@@H](O[C@H]3O[C@H](CO)[C@@H](O)[C@H](N)[C@H]3O)[C@H](N)C[C@@H]2N)[C@H](N)C[C@@H]1O` [TOBRAMYCIN], the MIC in [1] was no less than 16 µg/mL; in [2] it was no less than 16 µg/mL; in test [3], no more than 1 µg/mL; in [4] it was no less than 16 µg/mL; in test [5], no less than 16 µg/mL; in test [6], no less than 16 µg/mL. The MIC in [7] is no less than 16 µg/mL; in test [8], 8 µg/mL (≈ 17.1 µM); in test [9], no less than 16 µg/mL; in test [14], 1 µg/mL (≈ 2.14 µM); in test [10] it was no less than 16 µg/mL; in test [11], no less than 16 µg/mL. Further, the MIC in test [15] was 1 µg/mL (≈ 2.14 µM); in test [12], 1 µg/mL (≈ 2.14 µM); in [16] it was 1 µg/mL (≈ 2.14 µM); in test [13], no less than 16 µg/mL.
